In ChEMBL document CHEMBL1152330, “Cytotoxic triterpenoid alkaloids from Buxus microphylla” (J Nat Prod, 2009):

Tests used:
HepG2 = assay: Cytotoxicity against human HepG2 cells after 72 hrs by MTT assay; assay type: functional, cell-based; settings: HepG2, 72 h
In short: (§1)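 Cells grown in RPMI-1640 with 10% heat-inactivated bovine serum, L-glutamine, penicillin/streptomycin and 10 mM HEPES pH 7.4, at 37 °C, 5% CO2. Seeded, allowed to adhere 24 h, then exposed at 0.01–100 µg/mL (tenfold steps) for 72 h, triplicate wells. MTT 4 h, SDS–isobutanol–HCl solubilization 12–20 h. OD 570 nm versus DMSO controls. IC50 by LOGIT.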

K562 = assay: Cytotoxicity against human K562 cells after 72 hrs by MTT assay; assay type: functional, cell-based; settings: K562, 72 h; in short: as §1

Row | SMILES | IC50 (HepG2) [µM] | IC50 (K562) [µM]
1 | C/C=C1/C(=O)C[C@@]2(C)[C@@H]3CCC4C(C)(C)[C@@H](NC)CC[C@@]45C[C@@]35CC[C@]12C (stereo partly specified) | > 100 | 1.7
2 | C=C1C2CC[C@@H]3[C@]4(CC[C@]5(C)/C(=C\C)C(=O)C[C@@]35C)C[C@]24CC[C@@H]1NC (stereo partly specified) [BIXMICROPHYLLINE B] | 0.78 | 0.37
3 | C=C1C2CC[C@@H]3[C@]4(CC[C@]5(C)[C@@H](C(C)=O)[C@H](O)C[C@@]35C)C[C@]24CC[C@@H]1N(C)C (stereo partly specified) [BUXIPPINE K] | 57.1 | 35.3
4 | C[C@@H]([C@H]1[C@H](OC(=O)c2ccccc2)C[C@@]2(C)[C@@H]3CCC4[C@@]5(CC[C@H](NC(=O)c6ccccc6)[C@@]4(C)CO)C[C@@]35CC[C@]12C)N(C)C (stereo partly specified) [BUXMICROPHYLLINE E] | 39.7 | > 100
5 | CC(C)C(=O)N[C@H]1CC[C@]23C[C@]24CC[C@]2(C)[C@@H]([C@H](C)N(C)C)[C@H](OC(=O)c5ccccc5)C[C@@]2(C)[C@@H]4C=CC3[C@]1(C)CO (stereo partly specified) [BUXMICROPHYLLINE F] | 20.1 | 2.95
6 | COc1ccc(/C=C/C(=O)N[C@H]2CC[C@]34C[C@]35CC[C@]3(C)[C@@H]([C@H](C)N(C)C)[C@H](O)C[C@@]3(C)[C@@H]5CCC4[C@]2(C)CO)cc1O (stereo partly specified) [BUXMICROPHYLLINE G] | 0.89 | 4.44
7 | C=C1C2CC[C@@H]3[C@]4(CC[C@]5(C)[C@@H](C(C)=O)[C@H](O)C[C@@]35C)C[C@]24CC[C@@H]1NC (stereo partly specified) [CYCLOMICROBUXININE] | > 100 | > 100
8 | C/C=C1\C(=O)C[C@@]2(C)[C@@H]3CCC4C(C)(C)[C@@H](NC)CC[C@@]45C[C@@]35CC[C@]12C (stereo partly specified) [Z-buxenone] | 14.9 | 5.61
